# Source: PubChem (several laboratories)
# Hits are enriched below; roughly 2.7% of the tested compounds scored in any of these assays.
# Rpn11 inh: inhibitors of human proteasome Rpn11; inhibition, % at 20 µM; AID 588493; O00487; 0.59% of 360,000 active; human 26S proteasome, Ub4-pepOG fluorescence polarization; 20S core pre-blocked with epoxomicin;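 active = inhibition at 20 µM, scaled to each plate's controls, above about 33%, limit read from the data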
# Target sequence (O00487 whole entry, looked up): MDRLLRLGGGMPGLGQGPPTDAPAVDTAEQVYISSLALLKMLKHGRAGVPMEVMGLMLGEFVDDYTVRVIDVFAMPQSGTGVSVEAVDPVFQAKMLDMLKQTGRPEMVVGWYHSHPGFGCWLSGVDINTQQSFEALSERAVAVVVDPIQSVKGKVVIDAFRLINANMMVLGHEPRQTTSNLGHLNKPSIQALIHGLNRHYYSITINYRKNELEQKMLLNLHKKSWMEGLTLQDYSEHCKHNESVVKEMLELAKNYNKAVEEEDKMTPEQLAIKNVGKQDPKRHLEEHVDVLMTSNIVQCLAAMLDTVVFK
# PP1 inh: counter-screen for PP5 inhibitors: inhibitors of human PP1-alpha; inhibition, % at 6.7 µM; 0.9% of 320,000 active; purified PP1alpha, OMFP fluorescence;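 active = inhibition above the mean inhibition of all tested compounds plus 3 SD, computed separately for each screening campaign, cut at about 15% in these data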
# Target sequence (P62136 whole entry, looked up): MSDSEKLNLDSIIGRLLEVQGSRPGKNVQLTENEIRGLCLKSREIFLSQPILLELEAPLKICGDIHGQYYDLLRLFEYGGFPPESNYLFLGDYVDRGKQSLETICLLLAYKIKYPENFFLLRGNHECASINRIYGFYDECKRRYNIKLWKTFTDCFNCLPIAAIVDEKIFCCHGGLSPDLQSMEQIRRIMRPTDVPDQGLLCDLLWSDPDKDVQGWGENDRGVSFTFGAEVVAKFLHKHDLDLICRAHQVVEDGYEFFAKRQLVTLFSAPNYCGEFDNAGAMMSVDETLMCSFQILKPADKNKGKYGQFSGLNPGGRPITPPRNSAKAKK
# HNF4A DNA FP: change in binding of human HNF4 alpha to DNA; activity change, % at 10 µM; P41235; HNF4a-FITC DNA binding, fluorescence polarization, 1 h; AID 1224865; 0.3% of 360,000 active; in the data active = activity change above about 30%, passing the limit was not always enough
# TPT1 inhibitor: blocks Candida albicans tRNA 2'-phosphotransferase | recombinant caTPT1, FP RNA substrate dephosphorylation | inhibition, % at 5 µM | 0.81% of 300,000 active;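 active = inhibition above the mean of all tested compounds plus 3 SD, set per screening campaign, cut at about 24% in these data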;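 also: plate controls were DMSO alone for no effect and ferristatin control at 100 nM for full effect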
# CSN deneddyl inh: inhibitors of human CSN-mediated cullin deneddylation | Q92905 | Purified CSN, SCF-Nedd8-OG deneddylation, fluorescence polarization | inhibition, % at 12.5 µM | 0.38% of 360,000 active | AID 651999;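 active = pattern-corrected inhibition above about 35%, with an unprinted fluorescence ratio check between 0.5 and 1.5, limit read from the data, passing the limit was not always enough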;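 also: 0% = enzyme with substrate and 100% = substrate without enzyme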
#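 Material: human Csn5 produced in HEK293T cells; Input: enzyme 0.24 nM; Reagent: SCFSkp2-Nedd8OG substrate at 10 nM final; Dosing: 12.5 µM compound; Incubation: 90 min reaction at room temperature; Detection: fluorescence polarization of the substrate; Evaluation: % inhibition of substrate cleavage by Csn5; Control set: substrate-only high control, full reaction low control.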
# NadD block: blocks S. aureus nicotinate mononucleotide adenylyltransferase. 0.78% of 360,000 active. AID 602399. purified NadD enzyme, colorimetric absorbance read-out. inhibition, % at 20 µM; in the data active = inhibition above about 26%
# An asterisk follows results filed as active; . = no result given; + = active, no number.
SMILES,Rpn11 inh,PP1 inh,HNF4A DNA FP,TPT1 inhibitor,CSN deneddyl inh,NadD block
CC(/C=C1\SC(=S)N(CCC(=O)Nc2ccccc2O)C1=O)=C\c1ccccc1,.,14.1,47.0*,18.3,35.7*,33.7*
CC1=C(C(=O)N(C(C)C)C(C)C)CC(CC(=O)NCc2cccs2)C(=O)N1Cc1ccc(C(C)(C)C)cc1 (centres undefined),8.3,.,0.5,.,3.9,-0.2
Cc1cc(N2C(=O)C(O)=C(C(=O)c3cc4ccccc4o3)C2c2ccc(Cl)cc2)no1 (centres undefined),14.5,29.1*,0.8,14.3,3.8,13.4
Fc1cc(Cl)cc2ccc(-c3ccccc3)nc12,11.1,.,-1.3,.,103.3*,4.1
O=C(C=P(c1ccccc1)(c1ccccc1)c1ccccc1)c1ccccc1-c1ccccc1C(=O)C=P(c1ccccc1)(c1ccccc1)c1ccccc1,36.9,.,6.3,.,22.1,55.8*
CCc1cc(=O)[nH]c(SCC(=O)NCc2ccc3c(c2)OCO3)n1,0.1,-3.5,7.0,-3.3,-3.2,-3.6
CC(C)N=c1scc(-c2cccs2)n1/N=C/c1ccc(O)c(O)c1O,2.5,7.1,-4.4,1.4,3.9,30.9*
Cc1cc(-c2csc(NCc3ccccc3)n2)c(C)n1C,-4.4,.,9.4,.,6.6,42.4*
CCN(CC)S(=O)(=O)c1cccc(NC(=O)C2SC(=Nc3ccc(C)cc3C)C(C(=O)NC(C)COC)=C2N)c1 (centres undefined),-5.2,2.6,-2.3,-6.6,2.2,44.3*
Cc1ccc(C(=O)N2CCC(n3nccc3NC(=O)C3CCOC3)CC2)cc1 (centres undefined),-5.5,-5.1,1.5,1.0,-3.1,0.3
Cc1ccc2c(CSc3nnc4ccccn34)cc(=O)oc2c1C,-2.6,-2.4,0.2,3.9,2.4,-2.1
CC(C)OC(=O)C(C(=O)C(F)(F)F)c1cc(NS(=O)(=O)c2ccc3ccccc3c2)c2ccccc2c1O (centres undefined),16.9,5.0,-2.9,-2.0,2.6,55.4*
CCOC(=O)C1=CN(Cc2cccc(F)c2)S(=O)(=O)N(C)C1c1ccccc1 (centres undefined),4.5,.,-3.8,.,103.2*,-9.1
Nc1c(N(CCC2=CCCCC2)C(=O)c2ccc([N+](=O)[O-])o2)c(=O)[nH]c(=O)n1Cc1ccccc1,38.9*,2.5,7.7,8.8,2.4,15.4
CCOC(=O)C1=C(COC(=O)c2ncc(Cl)c(Cl)c2Cl)NC(=O)NC1C (centres undefined),-12.4,-0.9,-2.0,2.5,-0.5,-1.3
Nc1nonc1-n1nnc(C(=O)N/N=C/c2cc(Cl)ccc2O)c1CN1CCCCCC1,3.5,16.3*,0.5,0.4,-3.9,12.4
OCCNc1nc2ccccc2n1CC(O)c1ccccc1 (centres undefined),-12.5,-0.9,120.3*,2.0,-5.7,-3.8
COCCN(C(=O)COC(=O)C1CC1)c1c(N)n(Cc2ccccc2)c(=O)[nH]c1=O,-3.8,-5.9,-2.5,-0.8,2.9,-2.1
COC(=O)N1C2CCCCC2=NN(c2ccccc2)N1C(=O)OC (centres undefined),4.5,.,2.8,.,5.3,-1.6
Cc1ccc(NS(=O)(=O)c2ccc(C(=O)NCCCN3CCCC3=O)cc2)cc1,9.8,-8.5,-0.9,-3.7,2.2,0.3
COC(=O)c1ccc(-c2ccco2)n1Cc1ccccc1Cl,6.6,0.1,2.0,-0.7,48.8*,8.3
COc1cccc(-n2c(SCc3cc(=O)oc4cc(O)c(O)cc34)nc3ccccc3c2=O)c1,-3.8,12.4,-10.8,2.3,12.8,64.5*
COCCN(Cc1nc2ccccc2c(=O)[nH]1)C(=O)COc1ccccc1-c1ccccc1,-1.0,.,4.1,.,-0.8,5.7
O=C(CN1CCOCC1)N1CCOCC1,-3.2,.,-0.9,.,4.5,-2.4
COc1ccc(NC(=O)COC(=O)c2ccc(S(=O)(=O)N(C)c3ccccc3OC)cc2)cc1,-4.3,.,-3.6,.,0.0,1.3
SMILES,Rpn11 inh,PP1 inh,HNF4A DNA FP,TPT1 inhibitor,CSN deneddyl inh,NadD block
CCOC(=O)C1=CN(Cc2cccc(F)c2)S(=O)(=O)N(C)C1c1cccc(OC)c1 (centres undefined),3.9,.,0.2,.,2.4,-4.1
NC(=O)C1=C(N=C2CCCCC2)CCCC1,2.8,.,-1.4,.,53.2*,0.8
C#CCOCCOCCOCCNc1nc(N2CCN(C(=O)CCCCCCCCCCNC(=O)[C@@H](CCC(=O)O)n3cc(CCCCCN)nn3)CC2)nc(N2CCN(C(=O)CCCCCCCCCCNC(=O)[C@H]([C@@H](C)CC)n3cc(CCCCCN)nn3)CC2)n1,-2.2,12.6,0.4,-4.1,-4.8,27.6
COc1ccc(F)cc1S(=O)(=O)N1CCc2ccccc2C1,-6.7,.,3.0,.,-1.4,3.0
Cc1ccc2nc(-c3ccc(NC(=O)COC(=O)c4ccc(Br)o4)cc3)sc2c1,1.9,2.4,3.6,1.9,4.6,12.7
CCOC(=O)c1ccc2c(c1)nc(SCC(=O)c1ccco1)n2CC,-0.4,-2.1,-4.4,1.9,12.7,-1.6
COc1cccc2sc(Nc3nc(-c4ccccn4)cs3)nc12,13.7,17.1*,-4.4,4.0,6.6,34.8*
CCC(=O)NC(c1ccc(OC)cc1)c1cc(Cl)c2cccnc2c1O (centres undefined),21.6,16.3*,-2.4,1.1,-1.2,2.8
Cc1ccccc1-n1nc2c(c1NC(=O)c1ccc(Br)o1)CSC2,2.4,5.6,0.7,1.2,5.8,49.6*
COc1ccc(C2CC(c3ccc(F)cc3)=NN2c2ccccc2)cc1OC (centres undefined),42.4*,4.1,16.4,9.7,3.5,-7.0
CCOC(=O)N1CCc2c(sc(NC(=O)c3ccc(S(=O)(=O)N4CCCC4)cc3)c2C#N)C1,50.1*,0.0,22.6,19.5,15.7,15.2
COC(=O)c1cc(S(=O)(=O)N2CCN(c3ccccc3OC)CC2)cn1C,1.1,-6.9,0.9,-3.5,1.2,-2.7
Cc1onc(-c2ccccc2)c1C(=O)Nc1sc2c(c1C#N)CCC2,20.7,2.4,12.9,17.5,20.2,7.4
O=C(C1=C(O)C(=O)N(CCN2CCOCC2)C1c1ccc(Cl)cc1)c1cc2ccccc2o1 (centres undefined),11.2,18.6*,1.8,8.3,1.2,14.9
O=C(NCc1ccc2c(c1)OCO2)c1nc(Cn2cc([N+](=O)[O-])cn2)no1,-5.0,-4.7,4.5,0.1,1.8,-9.3
NC(=O)NC(=O)CC1S/C(=N/N=C2\CSC(=O)N2)NC1=O (centres undefined),3.6,-2.7,1.2,1.0,1.7,-3.1
O=C(Nc1cccc(-c2nc3ncccc3o2)c1)c1sc2cc(Cl)ccc2c1Cl,+,-1.3,175.6*,0.1,22.1,3.8
